Test results published in article PMC2674521 (Journal of pharmaceutical sciences, 2009).
Where “and” joins values, the source holds several entries; their conditions need not be identical. Equal values may be shown once. Read-outs that look alike come from different tables or passages of the source. One block for each compound: values may come before it.

What was measured:
[1] = no reference given; cited from earlier work
HSA = settings: cited from earlier work
RSA = settings: ref 46; cited from earlier work
[2] = target: T1, human serum albumin (HSA) (Homo sapiens, UniProt P02768); type: in vitro ADME; settings: for increase in free radiopharmaceutical level: 8:1 warfarin:HSA mole ratio vs drug-free; for Unbound [^64Cu]Cu-PTSM: HSA; for % Free [^64Cu]Cu-PTSM: 49°C, 2.5% v/v ethanol
Procedure, shortened: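 HSA (globulin-free, ≥99.5% fatty acid free) reconstituted in 0.9% saline at 0.66 mM. 100 µL of drug in saline (3.3–53 mM, pH 7) or saline alone (drug-free control) added to 1.0 mL, giving 40 mg/mL HSA at 0.5:1–8:1 drug:HSA. 2–8 µCi 64Cu tracer added and vortexed. Triplicate aliquots ultrafiltered (30,000 Da NMWL) within 5 min, 64Cu gamma-counted.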

[3] = target: T2, canine serum albumin (CSA) (Canis lupus familiaris, UniProt P49822); type: in vitro ADME; settings: for Unbound level: CSA solutions containing warfarin; for Free tracer: CSA solutions with added ibuprofen
[4] = target: T1, human serum albumin (HSA); settings: cited from earlier work; for % bound to HSA: 40 mg/mL HSA solution
[5] = ref 37, 38; cited from earlier work
[6] = Ultrafiltration of [^64Cu]Cu-PTSM in protein-free saline
Procedure, shortened: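 Membrane-integrity control without protein: 25 µL ethanol (2.5% v/v) added to 1.0 mL saline containing [64Cu]Cu-PTSM, compared with saline alone. Ultrafiltered through 30,000 Da NMWL membranes, n = 5 per group. % free tracer from 64Cu gamma counts of measured ultrafiltrate and starting-solution volumes.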

[7] = target: T2, canine serum albumin (CSA); settings: no competing drug; cited from earlier work
rat serum [8] = type: in vitro ADME
rat serum [9] = target: rat serum (Rattus norvegicus, UniProt P02770); settings: RSA solution; cited from earlier work
[10] = HSA solutions with even high concentrations of L-tryptophan
[11] = drug-free HSA control (drug:HSA mole ratio 0), 40 mg/mL HSA
[12] = ibuprofen:HSA mole ratio 0.5, 40 mg/mL HSA
[13] = ibuprofen:HSA mole ratio 1, 40 mg/mL HSA
[14] = ibuprofen:HSA mole ratio 2, 40 mg/mL HSA
[15] = ibuprofen:HSA mole ratio 4, 40 mg/mL HSA
[16] = ibuprofen:HSA mole ratio 8, 40 mg/mL HSA
[17] = ibuprofen:HSA mole ratios up to 4:1
[18] = warfarin:HSA mole ratio 0.5, 40 mg/mL HSA
[19] = warfarin:HSA mole ratio 1, 40 mg/mL HSA
[20] = warfarin:HSA mole ratio 2, 40 mg/mL HSA
[21] = warfarin:HSA mole ratio 4, 40 mg/mL HSA
[22] = warfarin:HSA mole ratio 8, 40 mg/mL HSA

T2 sequence (P49822 25-608): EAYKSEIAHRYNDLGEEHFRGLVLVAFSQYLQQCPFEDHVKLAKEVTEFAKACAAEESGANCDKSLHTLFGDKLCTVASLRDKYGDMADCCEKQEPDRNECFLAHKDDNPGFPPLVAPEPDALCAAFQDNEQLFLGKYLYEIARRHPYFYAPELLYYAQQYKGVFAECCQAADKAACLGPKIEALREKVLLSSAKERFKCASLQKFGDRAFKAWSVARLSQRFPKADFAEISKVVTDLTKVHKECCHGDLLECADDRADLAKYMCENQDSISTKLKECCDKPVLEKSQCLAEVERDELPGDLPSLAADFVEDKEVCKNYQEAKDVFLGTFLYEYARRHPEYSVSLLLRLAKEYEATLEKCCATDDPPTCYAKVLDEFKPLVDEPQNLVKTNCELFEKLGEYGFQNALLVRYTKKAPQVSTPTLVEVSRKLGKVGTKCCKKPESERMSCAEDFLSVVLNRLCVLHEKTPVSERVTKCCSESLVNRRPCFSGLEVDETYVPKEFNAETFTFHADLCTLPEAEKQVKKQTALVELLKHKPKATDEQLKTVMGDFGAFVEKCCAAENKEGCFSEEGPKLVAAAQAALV
T1 sequence (P02768 25-609): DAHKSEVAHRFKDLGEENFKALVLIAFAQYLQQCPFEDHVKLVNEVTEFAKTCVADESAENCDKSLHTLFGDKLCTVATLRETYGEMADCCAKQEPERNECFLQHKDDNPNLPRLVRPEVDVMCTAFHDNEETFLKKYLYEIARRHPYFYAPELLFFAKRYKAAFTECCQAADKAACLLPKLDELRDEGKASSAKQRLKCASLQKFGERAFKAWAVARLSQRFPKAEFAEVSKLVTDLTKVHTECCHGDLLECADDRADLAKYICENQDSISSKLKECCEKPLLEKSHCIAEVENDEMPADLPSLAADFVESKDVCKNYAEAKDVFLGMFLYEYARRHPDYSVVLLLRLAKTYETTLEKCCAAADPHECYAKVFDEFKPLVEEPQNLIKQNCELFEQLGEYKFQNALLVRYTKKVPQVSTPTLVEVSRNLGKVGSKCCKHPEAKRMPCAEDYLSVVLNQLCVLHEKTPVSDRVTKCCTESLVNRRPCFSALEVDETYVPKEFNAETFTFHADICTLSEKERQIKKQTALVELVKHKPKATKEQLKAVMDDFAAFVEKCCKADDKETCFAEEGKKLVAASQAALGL
Sequence of rat serum (Rattus norvegicus, UniProt P02770) (P02770 25-608): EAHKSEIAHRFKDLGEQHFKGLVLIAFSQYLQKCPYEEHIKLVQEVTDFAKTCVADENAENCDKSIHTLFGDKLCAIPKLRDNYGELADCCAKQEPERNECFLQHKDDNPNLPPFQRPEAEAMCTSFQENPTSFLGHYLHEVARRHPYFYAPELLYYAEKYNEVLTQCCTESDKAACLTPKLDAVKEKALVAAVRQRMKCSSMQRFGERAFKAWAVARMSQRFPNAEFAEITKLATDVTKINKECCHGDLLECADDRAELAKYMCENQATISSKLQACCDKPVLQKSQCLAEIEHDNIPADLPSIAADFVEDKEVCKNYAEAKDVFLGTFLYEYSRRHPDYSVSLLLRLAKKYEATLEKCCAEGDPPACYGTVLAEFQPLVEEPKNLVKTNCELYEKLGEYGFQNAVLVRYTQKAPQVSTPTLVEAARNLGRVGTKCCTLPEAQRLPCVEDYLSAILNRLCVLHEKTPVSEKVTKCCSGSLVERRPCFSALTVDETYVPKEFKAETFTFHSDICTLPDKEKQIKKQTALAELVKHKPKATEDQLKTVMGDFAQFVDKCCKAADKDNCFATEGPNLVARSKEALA

Compound: CC1(C)S[C@@H]2[C@H](NC(=O)Cc3ccccc3)C(=O)N2[C@H]1C(=O)O [Benzylpenicillin]
extent of protein binding in human plasma [1]: 50%
affinity constant for the IIA site of HSA (HSA; ref 10): 1200 M⁻¹
affinity (Ka) for the IIA site of HSA (HSA; ref 40-42): 1200 M⁻¹
affinity for site IIA of HSA (Ka) (HSA; reference not given): 1200 M⁻¹

Compound: NS(=O)(=O)c1cc(C(=O)O)c(NCc2ccco2)cc1Cl [Furosemide]
binding to RSA (RSA): ≤ 99.1%

Compound: CC(=O)CC(c1ccccc1)c1c(O)c2ccccc2oc1=O (stereo not shown) [Warfarin]
affinity for HSA (Ka) (HSA; ref 45): 340000 M⁻¹
affinity for HSA (Ka) (HSA; ref 47): 340000 M⁻¹
affinity for HSA (Ka) (HSA; reference not given): 340000 M⁻¹

Compound: N[C@@H](Cc1c[nH]c2ccccc12)C(=O)O [L-tryptophan]
affinity (Ka) for the IIIA site of HSA (HSA; ref 29-31): 10000 M⁻¹

Compound: CC(C)Cc1ccc(C(C)C(=O)O)cc1 (stereo not shown) [Ibuprofen]
affinity (Ka) for the IIIA site of HSA (HSA; ref 10): 2.7e+06 M⁻¹
affinity for the IIIA site of HSA (Ka) (HSA; reference not given): 2.7e+06 M⁻¹

increase in free radiopharmaceutical level [2]: 300–500%
displacement from HSA [2, 10]: not observed
% Free (corrected) [2, 11]: 5.9 ± 0.4%
% Free (corrected) [2, 12]: 7.1 ± 0.6%
% Free (corrected) [2, 13]: 7.5 ± 0.8%
% Free (corrected) [2, 14]: 8.2 ± 1.1%
% Free (corrected) [2, 15]: 7.3 ± 0.8%
% Free (corrected) [2, 16]: 10.5 ± 1.1%
displacement from HSA [2, 17]: no displacement
% Free (corrected) [2, 18]: 7.3 ± 0.2%
% Free (corrected) [2, 19]: 9.4 ± 0.8%
% Free (corrected) [2, 20]: 12.4 ± 0.9%
% Free (corrected) [2, 21]: 14.5 ± 0.6%
% Free (corrected) [2, 22]: 19.0 ± 1.7%
Unbound level [3]: 37.0%
Free tracer [3]: 43.8%
Compound: CN=C([S-])N/N=C(C)/C(C)=N/NC([S-])=NC.[Cu+2] [[^64Cu]Cu-ATSM, diacetyl bis(N^4-methylthiosemicarbazonato)copper(II)]
% bound to HSA [4]: approx. 95%

Compound: C=CC1=C(C)/C(=C/c2[nH]c(Cc3[nH]c(/C=C4\NC(=O)C(C)=C4C=C)c(C)c3CCC(=O)O)c(CCC(=O)O)c2C)NC1=O [bilirubin]
association with HSA (Ka) (HSA; site believed distinct from the IIA and IIIA drug sites, no reference given): 9.5e+07 M⁻¹

effect of fatty acid addition on HSA binding ([2]; 1:1 fatty acid:HSA ratios (capric, myristic, palmitic, oleic)): little effect
level of free [^64Cu]Cu-PTSM relative to fatty acid-free ([2]; 6:1 fatty acid:HSA mole ratios (capric, myristic, palmitic, oleic)): approximately doubled
increase in free radiopharmaceutical level [2]: 300–500%
displacement from HSA [2, 10]: not observed
% free ([2]; HSA with highest concentration of tryptophan, 4.8 mM (1.0 mg/mL)): 3.2 ± 0.1%
Unbound [^64Cu]Cu-PTSM ([2]; incubated at 49°C for 30 min): 3.8 ± 0.2%
Unbound [^64Cu]Cu-PTSM ([2]; room temperature control solutions): 4.2 ± 0.6%
% Free (corrected) ([2]; benzylpenicillin:HSA mole ratio 0.5, 40 mg/mL HSA): 3.8 ± 0.1%
% Free (corrected) ([2]; benzylpenicillin:HSA mole ratio 1, 40 mg/mL HSA): 3.5 ± 0.1%
% Free (corrected) ([2]; benzylpenicillin:HSA mole ratio 2, 40 mg/mL HSA): 3.3 ± 0.2%
% Free (corrected) ([2]; benzylpenicillin:HSA mole ratio 4, 40 mg/mL HSA): 3.4 ± 0.1%
% Free (corrected) ([2]; benzylpenicillin:HSA mole ratio 8, 40 mg/mL HSA): 3.3 ± 0.1%
% Free [^64Cu]Cu-PTSM ([2]; capric acid:HSA 1:1, 40 mg/mL HSA): 7.5 ± 0.3 (4) %
% Free [^64Cu]Cu-PTSM ([2]; capric acid:HSA 6:1, 40 mg/mL HSA): 12.6 ± 3.5 (5) %
displacement from HSA ([2]; cephmandole, drug:HSA mole ratios up to 4:1): not displaced
% Free (corrected) ([2]; cephmandole:HSA mole ratio 0.5, 40 mg/mL HSA): 3.5 ± 0.1%
% Free (corrected) ([2]; cephmandole:HSA mole ratio 1, 40 mg/mL HSA): 3.2 ± 0.2%
% Free (corrected) ([2]; cephmandole:HSA mole ratio 2, 40 mg/mL HSA): 3.5 ± 0.1%
% Free (corrected) ([2]; cephmandole:HSA mole ratio 4, 40 mg/mL HSA): 4.2 ± 0.2%
% Free (corrected) [2, 11]: 4.0 ± 0.1% and 4.0% and 4.0 ± 0.4%
increase in free [^64Cu]Cu-PTSM in solution ([2]; furosemide:HSA 8:1 mole ratio vs drug-free): > 700%
% Free (corrected) ([2]; furosemide:HSA mole ratio 1, 40 mg/mL HSA): 8.4 ± 0.2%
% Free (corrected) [2, 12]: 3.4 ± 0.1%
% Free (corrected) [2, 13]: 3.4 ± 0.3%
% Free (corrected) [2, 14]: 3.2 ± 0.5%
% Free (corrected) [2, 15]: 4.8 ± 0.2%
% Free (corrected) [2, 16]: 10.1 ± 0.6%
displacement from HSA [2, 17]: no displacement
% Free [^64Cu]Cu-PTSM ([2]; myristic acid:HSA 1:1, 40 mg/mL HSA): 6.8 ± 0.3 (4) %
% Free [^64Cu]Cu-PTSM ([2]; myristic acid:HSA 6:1, 40 mg/mL HSA): 14.6 ± 0.8 (5) %
% Free [^64Cu]Cu-PTSM ([2]; oleic acid:HSA 1:1, 40 mg/mL HSA): 6.0 ± 0.3 (4) %
% Free [^64Cu]Cu-PTSM ([2]; oleic acid:HSA 6:1, 40 mg/mL HSA): 12.7 ± 0.7 (4) %
% Free [^64Cu]Cu-PTSM ([2]; palmitic acid:HSA 1:1, 40 mg/mL HSA): 5.6 ± 0.2 (3) %
% Free [^64Cu]Cu-PTSM ([2]; palmitic acid:HSA 6:1, 40 mg/mL HSA): 9.6 ± 0.3 (4) %
% Free (corrected) ([2]; phenylbutazone:HSA mole ratio 1, 40 mg/mL HSA): 7.1 ± 0.1%
% Free (corrected) ([2]; phenylbutazone:HSA mole ratio 8, 40 mg/mL HSA): 28.7 ± 0.8%
% Free (corrected) [2, 18]: 4.6 ± 0.1%
% Free (corrected) [2, 19]: 5.8 ± 0.7%
% Free (corrected) [2, 20]: 7.7 ± 0.8%
% Free (corrected) [2, 21]: 14.8 ± 0.3%
% Free (corrected) [2, 22]: 20.1 ± 1.5%
free fraction ([3]; 40 mg/mL CSA, 8:1 mole ratio of warfarin (first value)): 36.1 ± 2.8%
Free tracer (% free) ([6]; saline + 2.5% v/v ethanol): 68.0 ± 2.3%
Free tracer (% free) ([6]; saline control): 67.2 ± 0.7%
% Free [^64Cu]Cu-PTSM (rat serum [8]; drug:RSA mole ratio 0): 14.7 ± 1.2%
% Free [^64Cu]Cu-PTSM (rat serum [8]; furosemide:RSA mole ratio 1): 20.2 ± 0.7%
% Free [^64Cu]Cu-PTSM (rat serum [8]; furosemide:RSA mole ratio 8): 28.6 ± 0.6%
% Free [^64Cu]Cu-PTSM (rat serum [8]; phenylbutazone:RSA mole ratio 1): 18.6 ± 0.4%
% Free [^64Cu]Cu-PTSM (rat serum [8]; phenylbutazone:RSA mole ratio 8): 20.6 ± 0.4%
% Free [^64Cu]Cu-PTSM (rat serum [8]; warfarin:RSA mole ratio 1): 19.8 ± 0.5%
% Free [^64Cu]Cu-PTSM (rat serum [8]; warfarin:RSA mole ratio 8): 24.1 ± 0.5%
Compound: CN=C([S-])N/N=C/C(C)=N/NC([S-])=NC.[Cu+2] [[^64Cu]Cu-PTSM, pyruvaldehyde bis(N^4-methylthiosemicarbazonato)copper(II)]
log P [5]: 1.9
% free in canine serum albumin (CSA) solutions [7]: approximately 42%
% bound to HSA [4]: approx. 95%
% free ([4]; HSA solution): 4.3 ± 0.2%
% free (rat serum [9]): 14.1 ± 0.3%

% Free (corrected) [2, 11]: 40.6 ± 1.1%
% Free (corrected) [2, 12]: 43.9 ± 2.2%
% Free (corrected) [2, 13]: 42.1 ± 2.7%
% Free (corrected) [2, 14]: 45.8 ± 2.6%
% Free (corrected) [2, 15]: 43.6 ± 3.1%
% Free (corrected) [2, 16]: 49.6 ± 1.2%
interaction with HSA on addition of site IIA or IIIA drugs ([2]; warfarin, ibuprofen up to 8:1): unaffected
% Free (corrected) [2, 18]: 42.8 ± 1.6%
% Free (corrected) [2, 19]: 44.2 ± 1.2%
% Free (corrected) [2, 20]: 45.2 ± 1.3%
% Free (corrected) [2, 21]: 42.8 ± 3.4%
% Free (corrected) [2, 22]: 44.7 ± 2.7%
Unbound level [3]: 40.4%
Free tracer [3]: 39.5%
Compound: ethylglyoxal bis(thiosemicarbazonato)copper(II) [[^64Cu]Cu-ETS]

Compound: Cn1nnnc1SCC1=C(C(=O)O)N2C(=O)[C@@H](NC(=O)[C@H](O)c3ccccc3)[C@H]2SC1 [Cephmandole]
binding to HSA (Ka) (HSA; ref 32): 1200 M⁻¹
